Measurements taken from ChEMBL document CHEMBL4513216, “Probing the Open Global Health Chemical Diversity Library for Multistage-Active Starting Points for Next-Generation Antimalarials” (ACS Infect Dis, 2020).

Experiment: Toxicity liver stage against HepG2, at 10uM
Type: cell-based
Set-up: test concentration 10 uM, cell line HepG2-A16-CD81EGFP
Conditions: human, HepG2-A16-CD81EGFP cells; read-out: INHIBITION
Procedure, shortened: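 Uninfected HepG2-A16-CD81EGFP cells, 3 × 10^3 per well, 1536-well, plated on prespotted compound at 10 μM final, parasite-free screening media added to match infected plates; puromycin 10 μM positive, DMSO 0.5% negative; run in parallel with 48 h PbLuc assay at 37 °C, 5% CO2; viability by CellTiter-Glo luminescence, normalized to controls.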

Point of comparison: `CCN(CC)CCNC(=O)c1ccc(-n2ccc3ccccc32)s1`, cytotoxicity at 10 µM 8.01%. Against it:
- COc1cccc(C(=O)NCC(c2cccn2C)N2CCCC2)c1OC (stereo not given) — lower, -2.4%
- CC(C)c1cccc(NC(=O)Cn2c(=O)n(C)c(=O)c3sccc32)c1 — higher, 42%
- CCN1CCN(C(=O)c2cc(NC(=O)c3ccccc3)n(C)n2)CC1 — higher, 8.91%
- Cn1nc(C(=O)NC2CC2)cc1NC(=O)C1CC1 — lower, -4.02%
- CCc1nccn1CC(=O)Nc1cccc(N2CCCC2)c1 — higher, 17.1%
- Cc1cccnc1CN1CC[C@H](Oc2cccc(F)c2)[C@@](C)(O)C1 — lower, -5.77%
- Cc1nc(NS(=O)(=O)c2cccc(F)c2C)no1 — lower, 5.3%
- COC(=O)CN(C(=O)C(C)c1c(F)cccc1F)c1cccc(C)n1 (stereo not given) — lower, -2.8%
- CS(=O)(=O)C1(C(=O)NC2CCc3nccn3C2)CCCC1 (stereo not given) — lower, -14%
- Cc1nc(CNC2CCc3nc(C(C)C)nn3C2)oc1C (stereo not given) — lower, -4.1%
- Cc1cc(C)n(C2CN(CC(=O)N(C)Cc3ccsc3)C2)n1 — lower, -0.912%
- CC(C)(C)c1cnc(CN(Cc2cccnc2)CC2CCCO2)o1 (stereo not given) — lower, 5.82%
- CCOC(=O)N1CCN(C(=O)c2sc(-c3ccccc3)nc2C)CC1 — lower, -3.08%
- O=S(=O)(NCC1COCCO1)c1ccc(C2CCCCC2)cc1 (stereo not given) — higher, 27.5%
- CC(C)c1ccc(C(N)c2cccs2)cc1 (stereo not given) — higher, 15.4%
- COc1ccc(C(C)NC(=O)N2CCNC(=O)CC2)cc1F (stereo not given) — higher, 13.5%
- Cc1ncccc1CNCC1COC2(CCCCC2)O1 (stereo not given) — lower, -149%
- CC(C)CC(NC(=O)CSc1ccc(F)c(Cl)c1)C(=O)O (stereo not given) — lower, -46%
- CN1CCCc2ccc(S(=O)(=O)NC(=O)C3CC=CC3)cc21 — lower, 2.84%
- CC(C)(C)C(=O)c1ccsc1NC(=O)CCNC(=O)c1ccco1 — lower, -52.7%
- O=C([C@H]1COC[C@H]2CN(C3CCCC3)C[C@H]21)N1CCOCC1 — lower, -105%
- Cc1cc2c(N3CCC(N(C)Cc4cnn(C)c4)CC3)ncnc2s1 — lower, -1.13%
- Oc1cccc(CN2CCN(c3nccc(CCC(F)(F)F)n3)CC2)c1 — lower, -18.7%
- O=C(c1coc(COc2cccc3cnccc23)n1)N1CCSCC1 — lower, -77.9%
- Cc1ccc2nc(C)cc(C(=O)N3C[C@H]4CCC[C@@]4(CO)C3)c2c1 — lower, 2.53%
- c1cc(-c2cscn2)cc(N2CCC(NCCc3cccs3)CC2)c1 — higher, 8.65%
- Cc1ccc(NCCCNC(=O)C2CCCN(Cc3ccco3)C2)nc1 (stereo not given) — lower, 3.15%
- Cc1noc(C)c1CN(C)c1ncnc2onc(C)c12 — lower, -20.7%
- CC(=O)c1ccc(N2CCCC(CO)(Cc3ccccc3C)C2)nc1 (stereo not given) — higher, 10.1%
- Cc1nc2c(c(NCc3nc4ccccc4s3)n1)CCNCC2 — lower, -37.8%
- CC(CN1CCCCCC1)NCc1nncn1C1CCCCC1 (stereo not given) — lower, -5.59%
- O=C1CN(Cc2cnc3c(-c4ccccc4)cnn3c2)CCCN1 — lower, 3.32%
- Nc1cc(N2CCC(c3cc(Cc4ccccc4)n[nH]3)CC2)ccn1 — higher, 24.6%
- Cc1cnc(C)c(N2CCN(Cc3ccc(C)c(C)c3)CC2)n1 — lower, 6.68%
- Cc1ncsc1CN1C[C@H](NC(=O)C2CCOCC2)[C@@H](C(C)C)C1 — lower, 6.67%
- Cc1cc(CC2COc3ccccc3C2)cnc1N (stereo not given) — lower, 0.873%
- CN(C(=O)c1ccccn1)c1nc2c(s1)CCc1c-2cnn1C — higher, 11.7%
- CC1CN(C)CCN1C(=O)c1cnn(-c2cccc(Cl)c2)c1 (stereo not given) — lower, -8.68%
- c1ccc(CCCN2CCN(c3ccc4nncn4n3)CC2)cc1 — lower, 4.2%
- O=C(c1cc(C2CC2)[nH]n1)N1CCN(Cc2ccc(Cl)cc2)CC1 — higher, 37.2%
- CCOc1cc(CN[C@@H]2COC[C@H]2Cc2cc(C)no2)ccc1O — higher, 14.8%
- Cc1ncccc1NC(=O)[C@H]1C[C@@H]2CCN(Cc3ccsc3)C[C@H]2O1 — lower, -79.1%
- NC(=O)N1CCc2cc(C(=O)O)c(-c3ccsc3)nc2CC1 — higher, 18.3%
- Cc1nc(CN2CCC3(CC2)CCN(C(=O)c2cscn2)C3)cs1 — lower, -71.9%
